Assay [1] has as its target T1, Adenosine receptor A1 (Homo sapiens) (UniProt P30542).
T1 sequence (whole entry): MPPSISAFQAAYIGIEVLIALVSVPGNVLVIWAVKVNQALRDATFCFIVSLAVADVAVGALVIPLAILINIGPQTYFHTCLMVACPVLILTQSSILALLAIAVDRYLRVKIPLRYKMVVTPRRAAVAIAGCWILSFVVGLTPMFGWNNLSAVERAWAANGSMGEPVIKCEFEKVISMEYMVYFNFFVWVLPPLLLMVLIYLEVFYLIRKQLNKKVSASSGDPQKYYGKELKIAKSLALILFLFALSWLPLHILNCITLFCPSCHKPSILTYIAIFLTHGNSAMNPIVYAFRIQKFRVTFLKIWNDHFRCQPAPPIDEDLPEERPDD
Briefly: Displacement of [3H]DPCPX from human adenosine A1 receptor expressed in CHO cell membranes at 1 uM incubated for 120 mins by scintillation counting method. The gist of the method:
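Membranes from hA1-CHO cells (50 μg protein/assay), pretreated with adenosine deaminase 2 IU/mL, 30 min at 37 °C. Incubated with 1 nM [3H]DPCPX in 50 mM Tris HCl pH 7.4 for 120 min at 25 °C. Nonspecific binding defined with 1 μM DPCPX. Test compounds at 1 μM, reported as percent inhibition. Separation by GF/B filtration; read by scintillation counting.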
Background: Displacement assays read how much labelled ligand stays bound in the presence of the test substance.

The target in assay [2] is Adenosine receptor A2a (Homo sapiens) (UniProt P29274). Briefly: Displacement of [3H]ZM241385 from human adenosine A2A receptor expressed in CHO cell membranes at 1 uM incubated for 60 mins by scintillation counting method. The gist of the method: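 Membranes from hA2A-CHO cells (50 μg protein/assay), deaminase-treated. Incubated with 1 nM [3H]ZM241385 in 50 mM Tris HCl, 10 mM MgCl2, pH 7.4 for 60 min at 4 °C. Nonspecific binding defined with 1 μM ZM241385. Test compounds at 1 μM, reported as percent inhibition. Filter separation; scintillation counting.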
Chain of Adenosine receptor A2a (Homo sapiens) (P29274 whole entry): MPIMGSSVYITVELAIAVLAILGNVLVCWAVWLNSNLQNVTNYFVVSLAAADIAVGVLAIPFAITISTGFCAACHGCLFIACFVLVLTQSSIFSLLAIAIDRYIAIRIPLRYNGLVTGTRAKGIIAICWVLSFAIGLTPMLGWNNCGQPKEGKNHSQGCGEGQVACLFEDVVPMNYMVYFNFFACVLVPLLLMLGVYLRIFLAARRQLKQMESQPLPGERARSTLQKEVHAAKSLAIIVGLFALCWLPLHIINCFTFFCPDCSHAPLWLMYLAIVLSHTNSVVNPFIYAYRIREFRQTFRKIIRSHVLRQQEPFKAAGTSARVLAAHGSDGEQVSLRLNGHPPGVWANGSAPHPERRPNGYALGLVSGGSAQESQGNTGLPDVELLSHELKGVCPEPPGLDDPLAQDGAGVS

Assay [3] deals with T2, Adenosine receptor A3 (Homo sapiens) (UniProt P0DMS8).
T2 sequence (whole entry): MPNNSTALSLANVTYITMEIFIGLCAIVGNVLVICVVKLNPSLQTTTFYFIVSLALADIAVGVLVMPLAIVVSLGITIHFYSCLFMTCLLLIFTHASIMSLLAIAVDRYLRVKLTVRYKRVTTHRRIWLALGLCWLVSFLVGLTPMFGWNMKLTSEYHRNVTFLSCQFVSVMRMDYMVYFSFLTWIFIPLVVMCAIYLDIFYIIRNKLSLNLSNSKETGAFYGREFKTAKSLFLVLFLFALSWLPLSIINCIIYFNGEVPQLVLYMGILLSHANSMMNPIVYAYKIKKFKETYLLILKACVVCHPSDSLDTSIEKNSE
Put plainly: Displacement of [125I]AB-MECA from human adenosine A3 receptor expressed in CHO cell membranes at 1 uM incubated for 120 mins by scintillation counting method. The gist of the method: (§1)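 Membranes from hA3-CHO cells (50 μg protein/assay), pretreated with 2 IU/mL adenosine deaminase. Incubated with 0.5 nM [125I]AB-MECA in 50 mM Tris HCl, 10 mM MgCl2, 1 mM EDTA, pH 7.4, with six to eight compound concentrations; percent inhibition taken at 1 μM. Ki from IC50 by Cheng–Prusoff, means of four assays in duplicate.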

The target in assay [4] is T3, Adenosine receptor A2b (Homo sapiens) (UniProt P29275).
T3 sequence (whole entry): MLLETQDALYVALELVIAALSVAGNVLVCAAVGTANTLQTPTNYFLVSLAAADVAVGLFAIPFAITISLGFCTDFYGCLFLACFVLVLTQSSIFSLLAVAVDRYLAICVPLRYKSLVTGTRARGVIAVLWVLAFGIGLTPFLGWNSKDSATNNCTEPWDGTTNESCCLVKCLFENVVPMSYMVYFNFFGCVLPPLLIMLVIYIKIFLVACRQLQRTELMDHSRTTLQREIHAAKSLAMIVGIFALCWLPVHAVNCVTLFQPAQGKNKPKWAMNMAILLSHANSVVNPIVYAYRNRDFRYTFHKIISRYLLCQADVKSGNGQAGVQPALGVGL
Put plainly: Antagonist activity against human adenosine A2B receptor expressed in CHO cells assessed as inhibition of NECA-induced cAMP production at 1 uM by scintillation counting method. The format is functional, cell-based. The gist of the method: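 hA2B-transfected CHO cells (1 × 10⁶ cells/assay) in buffered saline-glucose medium with 2 IU/mL adenosine deaminase and Ro 20-1724, preincubated 10 min at 37 °C, stimulated with 200 nM NECA; test compounds at 1 μM, reported as percent inhibition. Stopped with cold 6% TCA, ether-extracted; cAMP measured by competition binding with [3H]cAMP and beef adrenal binding protein.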

The target of a further assay is T4, Adenosine receptor A3 (Homo sapiens, UniProt P0DMS8).
T4 sequence (P0DMS8 whole entry): T2 sequence (whole entry)
Briefly: Displacement of [125I]AB-MECA from human adenosine A3 receptor expressed in CHO cell membranes incubated for 120 mins by scintillation counting method. In short, it runs like this: as §1

The structures appear in SMILES notation.

Regarding `Cc1nc2sc(-c3cccnc3)nc2c(=O)[nH]1`, the inhibition (commonly the relative decrease from the control value, in per cent) in assay [1] is 1%; in assay [2], 1%; in assay [3], 33%; in assay [4], 1%.

For `COc1cccc(-c2nc3c(=O)[nH]c(C)nc3s2)c1`, the inhibition in assay [1] was 1%; in assay [2], 12%; in assay [3], 28%; in assay [4], 4%.

For the compound `Cc1nc2sc(Nc3ccc(Cl)cc3)nc2c(=O)[nH]1`, the inhibition came to 33% in assay [1], 18% in assay [2], 49% in assay [3] and 1% in assay [4].

For `COc1cccc(Nc2nc3c(=O)[nH]c(C)nc3s2)c1`, the inhibition in assay [1] is 8%; in assay [2] it was 1%; in assay [4] it was 1%. The Ki (in general, a dissociation constant, usually derived from enzyme kinetics or from competition with a known ligand) on Adenosine receptor A3 was 113 nM.

For `Cc1nc2sc(-c3ccc(C(F)(F)F)cc3)nc2c(=O)[nH]1`, the inhibition in assay [1] is 1%; in assay [2], 37%; in assay [3], 32%; in assay [4], 1%.

Consider `Cc1nc2sc(-c3cccc(C(F)(F)F)c3)nc2c(=O)[nH]1`, for which the inhibition is 1% in assay [1], 15% in assay [2], 15% in assay [3] and 17% in assay [4].

Take `CCOc1nc(C)nc2sc(-c3ccccc3)nc12`: the inhibition in assay [1] came out at 11%; in assay [2] it was 1%; in assay [3] it was 6%; in assay [4], 1%.

Consider `CCOc1nc(C)nc2sc(Nc3cccc(OC)c3)nc12`, for which the inhibition in assay [1] was determined as 3%; in assay [2], 25%; in assay [4], 1%. On Adenosine receptor A3, this compound returned an inhibitory constant (Ki) of 110 nM.

On to `Cc1nc2sc(Nc3cccc(Cl)c3)nc2c(=O)[nH]1`, for which the inhibition was 44% in assay [1], 21% in assay [2], 48% in assay [3] and 1% in assay [4].

Take `COc1ccc(Nc2nc3c(=O)[nH]c(C)nc3s2)cc1`: the inhibition was 1% in assay [1], 1% in assay [2], 36% in assay [3] and 1% in assay [4].

For the compound `Cc1nc2sc(-c3cccc(Cl)c3)nc2c(=O)[nH]1`, the results for the inhibition in assay [1], in assay [2] and in assay [4] were 24%, 10% and 1%, respectively. On Adenosine receptor A3, this compound yielded an inhibition constant Ki of 826 nM.

Turning to `CCOc1nc(C)nc2sc(-c3ccc(C)cc3)nc12`, the inhibition stood at 1% in assay [1], 1% in assay [2], 5% in assay [3] and 1% in assay [4].

Turning to `Cc1nc2sc(-c3ccc(O)cc3)nc2c(=O)[nH]1`, the inhibition came to 1% in assay [1], 1% in assay [2], 15% in assay [3] and 1% in assay [4].

Take `Cc1ccc(Nc2nc3c(=O)[nH]c(C)nc3s2)cc1`: the inhibition in assay [1] was found to be 20%; in assay [2], 18%; in assay [3], 47%; in assay [4], 1%.

Consider `Cc1nc2sc(-c3cccs3)nc2c(=O)[nH]1`, for which the inhibition in assay [1] turned out to be 4%; in assay [2] it was 1%; in assay [4], 1%. The same compound had a Ki at Adenosine receptor A3 of 248 nM.

As for `CCOc1nc(C)nc2sc(-c3ccc(Cl)cc3)nc12`, the inhibition in assay [1] was determined as 6%; in assay [2], 9%; in assay [3], 10%; in assay [4], 1%.

As to `CCOc1nc(C)nc2sc(Nc3ccccc3)nc12`, the inhibition in assay [1] turned out to be 2%; in assay [2], 3%; in assay [3] it was 45%; in assay [4], 1%.

As to `Cc1nc2sc(-c3ccc(C(=O)O)cc3)nc2c(=O)[nH]1`, the inhibition in assay [1], in assay [2], in assay [3] and in assay [4] was 1% each time.

For the compound `Cc1nc2sc(-c3ccco3)nc2c(=O)[nH]1`, the inhibition in assay [1] is 37%; in assay [2], 1%; in assay [3] it was 20%; in assay [4], 2%.

As for `Cc1nc2sc(Nc3ccccc3)nc2c(=O)[nH]1`, the inhibition in assay [1] came out at 24%; in assay [2], 14%; in assay [3], 45%; in assay [4], 1%.

With `Cc1nc2sc(-c3ccncc3)nc2c(=O)[nH]1`, the inhibition came to 1% in assay [1], 1% in assay [2], 15% in assay [3] and 1% in assay [4].

Regarding `Cc1cccc(Nc2nc3c(=O)[nH]c(C)nc3s2)c1`, the inhibition turned out to be 12% in assay [1], 8% in assay [2] and 1% in assay [4]. The inhibition constant (Ki) at Adenosine receptor A3 amounted to 450 nM.

Turning to `Cc1nc2sc(Nc3ccc(Cl)c(Cl)c3)nc2c(=O)[nH]1`, the inhibition in assay [1] was determined as 30%; in assay [2] it was 16%; in assay [3] it was 25%; in assay [4] it was 1%.

As to `Cc1nc2sc(-c3cccc(F)c3)nc2c(=O)[nH]1`, the inhibition in assay [1], in assay [2] and in assay [4] was 1% throughout. Also, on Adenosine receptor A3, the Ki stood at 109 nM.

As for `COc1ccc(-c2nc3c(=O)[nH]c(C)nc3s2)cc1`, the inhibition is 10% in assay [1], 1% in assay [2] and 3% in assay [4]. The same compound returned a Ki on Adenosine receptor A3 of 38 nM.

Regarding `Cc1nc2sc(Cc3ccccc3)nc2c(=O)[nH]1`, the inhibition was 11% in assay [1], 1% in assay [2] and 1% in assay [4]. Besides, on Adenosine receptor A3, the inhibition constant Ki stood at 427 nM.

In the case of `Cc1nc2sc(-c3ccc(F)cc3)nc2c(=O)[nH]1`, the values for the inhibition in assay [1], in assay [2] and in assay [4] were 1%, 15% and 17%, respectively. The Ki at Adenosine receptor A3 is 107 nM.

For the compound `Cc1nc2sc(-n3cccc3)nc2c(=O)[nH]1`, the inhibition in assay [1] came out at 1%; in assay [2], 9%; in assay [4] it was 3%. The same compound yielded a Ki on Adenosine receptor A3 of 227 nM.

As for `Cc1cccc(-c2nc3c(=O)[nH]c(C)nc3s2)c1`, the inhibition in assay [1] worked out at 1%; in assay [2], 31%; in assay [4], 1%. The compound also gave an inhibition constant Ki at Adenosine receptor A3 of 384 nM.

For `Cc1ccc(-c2nc3c(=O)[nH]c(C)nc3s2)cc1`, the inhibition came to 17% in assay [1], 2% in assay [2] and 3% in assay [4]. The same compound displayed a Ki at Adenosine receptor A3 of 33 nM.

As to `Cc1nc2sc(-n3ccnc3)nc2c(=O)[nH]1`, the inhibition was 1% in assay [1], 1% in assay [2], 8% in assay [3] and 1% in assay [4].

These data come from ChEMBL document CHEMBL3414467, “Exploring the 7-oxo-thiazolo[5,4-d]pyrimidine core for the design of new human adenosine A3 receptor antagonists. Synthesis, molecular modeling studies and pharmacological evaluation” (Eur J Med Chem, 2015).
